Measured values taken from ChEMBL document CHEMBL1123757, “Selective thromboxane synthetase inhibitors and antihypertensive agents. New derivatives of 4-hydrazino-5H-pyridazino[4,5-b]indole, 4-hydrazinopyridazino[4,5-a]indole, and related compounds” (J Med Chem, 1987).

How the values were obtained:
Rattus norvegicus [1] = test: Antihypertensive activity in spontaneously hypertensive rats (SHR) measured by percentage fall in arterial pressure (AP) at 25 mg/kg administered intraperitoneally at 1 h; assay type: functional, Artery; settings: route intraperitoneal
How it was run: (§1)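 Unanesthetized Okamoto-strain SHR, male and female, 8 weeks old, 300–350 g, systolic pressure ≥190 mmHg, heart rate 400–650 beats/min; five animals per dose. Given ip at 2.5 mL/kg, dissolved or suspended in normal saline or saline with 0.2% (carboxymethyl)cellulose and 1.0% Tween 80. Tail AP and CR recorded by mechanical transduction at set times; reported as percentage fall from control.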

Rattus norvegicus [2] = test: Antihypertensive activity in spontaneously hypertensive rats (SHR) measured by percentage fall in arterial pressure (AP) at 25 mg/kg administered perorally at 3 h; assay type: functional, Artery; settings: route oral
How it was run: (§2)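 Oral dosing at 2.5 mL/kg to unanesthetized male and female Okamoto-strain SHR (8 weeks old, 300–350 g, systolic pressure ≥190 mmHg, heart rate 400–650 beats/min), five per dose. Vehicle was normal saline or saline with 0.2% (carboxymethyl)cellulose and 1.0% Tween 80. AP measured on the tail by mechanical transduction at set times; expressed as percentage fall from control.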

Rattus norvegicus [3] = test: Percent fall in systolic blood pressure, directly measured on carotid (iv on the jugular vein) of spontaneously hypertensive rats at 1 mg/kg after 60 minutes; assay type: functional, Artery
How it was run: (§3)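 Anesthetized (sodium pentobarbital, 70 mg/kg) male and female Okamoto SHR, 8 weeks old, 300–350 g. Given iv into the jugular vein in normal saline. Arterial pressure and cardiac rhythm are recorded directly from the carotid by polygraph at set times after dosing. Each is expressed as percent change from the pre-dose control value.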

Rattus norvegicus [4] = test: Antihypertensive activity in spontaneously hypertensive rats (SHR) measured by percentage fall in cardiac rhythm (CR) at 5 mg/kg administered intraperitoneally at 3 h; assay type: functional, Heart; settings: route intraperitoneal
How it was run: (§4)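 Conscious SHR (Okamoto strain), 8 weeks old, male and female, 300–350 g, systolic BP ≥190 mmHg, CR 400–650 beats/min. Given ip or po at 2.5 mL/kg in normal saline or saline with 0.2% (carboxymethyl)cellulose and 1.0% Tween 80. Tail AP and CR recorded by mechanical transduction at 1, 3, 5 and 24 h, five animals per dose. Effect expressed as % fall versus control.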

Cavia porcellus [5] = test: Effect on thromboxane synthetase activity (ex vivo) at 100 mg/kg expressed as percent increase in PGE-2; assay type: functional
How it was run: (§5)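 Fasted male or female guinea pigs (250–300 g, five per group) dosed orally in normal saline or saline with 0.2% (carboxymethyl)cellulose/1.0% Tween 80; controls given vehicle. Under ether, cardiac blood collected into 3.8% citrate. PRP adjusted to […] and aggregation induced by ADP (second wave) or AA, read by absorbance aggregometry. PGE2 and TXB2 measured by RIA.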

[6] = Effect on PGI-2 release from rat aortic tissue at a final concentration of 10e -4 for an incubation time of 10 minutes; assay type: functional
How it was run: (§6)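 Female Wistar rats (200–220 g) received heparin 200 IU/kg ip and were killed 10 min later. Aortic pieces of about 25 mm² were washed in ice-cold oxygenated Krebs–Henseleit buffer, then incubated in 1 mL buffer at 37 °C. Compound at 10^-4 M final was added 10 min before tissue transfer. PGI2 release was read as antiaggregatory activity of the incubate on ADP (2×10^-6 M)-induced human PRP aggregation and by 6-keto-PGF1α RIA. n = 4.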

Rattus norvegicus [7] = test: Antihypertensive activity in spontaneously hypertensive rats (SHR) measured by percentage fall in cardiac rhythm (CR) at 1 mg/kg administered intraperitoneally at 3 h; assay type: functional, Heart; settings: route intraperitoneal; how it was run: as §1
Rattus norvegicus [8] = test: Antihypertensive activity in spontaneously hypertensive rats (SHR) measured by percentage fall in arterial pressure (AP) at 5 mg/kg administered intraperitoneally at 5 h; assay type: functional, Artery; settings: route intraperitoneal; how it was run: as §1
Rattus norvegicus [9] = test: Antihypertensive activity in spontaneously hypertensive rats (SHR) measured by percentage fall in cardiac rhythm (CR) at 25 mg/kg administered intraperitoneally at 1 h; assay type: functional, Heart; settings: route intraperitoneal; how it was run: as §1
Rattus norvegicus [10] = test: Percent fall in systolic blood pressure, directly measured on carotid (iv on the jugular vein) of spontaneously hypertensive rats at 1 mg/kg after 120 minutes; assay type: functional, Artery; how it was run: as §3
Cavia porcellus [11] = test: Ex vivo inhibition of platelet aggregation induced by ADP-II at 100 mg/kg; assay type: functional; how it was run: as §5
Rattus norvegicus [12] = test: Percent increase in cardiac rhythm, directly measured on carotid (iv on the jugular vein) of spontaneously hypertensive rats at 1 mg/kg after 15 minutes; assay type: functional, Heart; how it was run: as §3
Homo sapiens [13] = species: Homo sapiens; test: In vitro inhibition of platelet aggregation induced by ADP-II (PRP incubated for 60 minutes at 37 degree C) at 10e-5 M; assay type: functional; settings: 1 h
How it was run: (§7)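 Human venous blood anticoagulated with 3.8% sodium citrate (1:9). PRP from centrifugation at 800 rpm for 10 min at room temperature. Count adjusted with PPP to […]. Compound in saline with 10% ethylene glycol is added to PRP and incubated at 37 °C before the agonist. Agonists: ADP 2×10^-5 M, AA 0.6 mM, PGH2 2.8 μM, adrenaline 0.6 μM. Born absorbance aggregometry; n = 5.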

Rattus norvegicus [14] = test: Antihypertensive activity in spontaneously hypertensive rats (SHR) measured by percentage fall in arterial pressure (AP) at a dose of 25 mg/kg administered perorally at 1 h; assay type: functional, Artery; settings: route oral; how it was run: as §2
Rattus norvegicus [15] = test: Antihypertensive activity in spontaneously hypertensive rats (SHR) measured by percentage fall in arterial pressure (AP) at 5 mg/kg administered intraperitoneally at 3 h; assay type: functional, Artery; settings: route intraperitoneal; how it was run: as §1
[16] = Effect on PGI-2 release from rat aortic tissue at a final concentration of 10e -4 for an incubation time of 35 minutes; assay type: functional; how it was run: as §6
Homo sapiens [17] = species: Homo sapiens; test: In vitro inhibition of platelet aggregation induced by ADP-II (PRP incubated for 5 minutes at 37 degree C) at 10e-5 M; assay type: functional; how it was run: as §7
Rattus norvegicus [18] = test: Percent increase in cardiac rhythm, directly measured on carotid (iv on the jugular vein) of spontaneously hypertensive rats at 1 mg/kg after 60 minutes; assay type: functional, Heart; how it was run: as §3
Rattus norvegicus [19] = test: Antihypertensive activity in spontaneously hypertensive rats (SHR) measured by percentage fall in arterial pressure (AP) at 25 mg/kg administered intraperitoneally at 5 h; assay type: functional, Artery; settings: route intraperitoneal; how it was run: as §1
Rattus norvegicus [20] = test: Antihypertensive activity in spontaneously hypertensive rats (SHR) measured by percentage fall in arterial pressure (AP) at 25 mg/kg administered perorally at 24 h; assay type: functional, Artery; settings: route oral; how it was run: as §2
Rattus norvegicus [21] = test: Percent fall in systolic blood pressure, directly measured on carotid (iv on the jugular vein) of spontaneously hypertensive rats at 1 mg/kg after 240 minutes; assay type: functional, Artery; how it was run: as §3
Rattus norvegicus [22] = test: Percent fall in systolic blood pressure, directly measured on carotid (iv on the jugular vein) of spontaneously hypertensive rats at 1 mg/kg after 180 minutes; assay type: functional, Artery; how it was run: as §3
Rattus norvegicus [23] = test: Antihypertensive activity in spontaneously hypertensive rats (SHR) measured by percentage fall in cardiac rhythm (CR) at 25 mg/kg administered intraperitoneally at 5 h; assay type: functional, Heart; settings: route intraperitoneal; how it was run: as §4
[24] = Effect on thromboxane synthetase activity on in vitro platelet aggregation induced by AA at 10e -5 M expressed as percent increase in PGE-2; assay type: functional, Homo sapiens
How it was run: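 Human citrated PRP adjusted to 200 000 […], compound at 10^-5 M final in saline/10% ethylene glycol, incubated at 37 °C. Aggregation induced with arachidonic acid 0.6 mM and read by Born absorbance aggregometry. PGE2 and TXB2 in the aggregated samples measured by radioimmunoassay. n = 5.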

In the case of `COc1ccc2[nH]c3c(NN)nncc3c2c1.Cl`, the “Decrease in AP” value (Rattus norvegicus [1]) is reported as 58%, the “Decrease in AP” value (Rattus norvegicus [2]) is reported as 40% and the “Decrease in blood pressure” value (Rattus norvegicus [3]) is reported as 60%. The “Decrease in CR” value (Rattus norvegicus [4]) was -8%, the Increase (Cavia porcellus [5]) was 35% and the Inhibition [6] was 50%. The “Decrease in CR” value (Rattus norvegicus [7]) was 8%, the “Decrease in AP” value (Rattus norvegicus [8]) was 26% and the “Decrease in CR” value (Rattus norvegicus [9]) was 22%. For the same molecule, the “Decrease in blood pressure” value (Rattus norvegicus [10]) was 40%, the inhibition in vivo at 100 mg/kg (Cavia porcellus [11]) was 100% and the Increase (Rattus norvegicus [12]) was 11%. For the same molecule, the inhibition at 10 µM (Homo sapiens [13]) was 100%, the “Decrease in AP” value (Rattus norvegicus [14]) was 50% and the “Decrease in AP” value (Rattus norvegicus [15]) was 35%. For the same molecule, the Inhibition [16] was 25%, the inhibition at 10 µM (Homo sapiens [17]) was 100% and the Increase (Rattus norvegicus [18]) was 10%. The “Decrease in AP” value (Rattus norvegicus [19]) was 50%, the “Decrease in AP” value (Rattus norvegicus [20]) was 15% and the “Decrease in blood pressure” value (Rattus norvegicus [21]) was 30%. For the same molecule, the “Decrease in blood pressure” value (Rattus norvegicus [22]) was 36%, the “Decrease in CR” value (Rattus norvegicus [23]) was 24% and the Increase [24] was 47%.
